# Screening data (PubChem)
# BaF3 tox: parental Ba/F3 viability inhibition as JAK2V617F counter-screen; CellTiter-Glo ATP luminescence; inhibition, % at 5.6 µM; 220,000 compounds, 1.1% hits; AID 1486;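 active = inhibition above a per-campaign cutoff, the mean inhibition of all tested compounds plus 3 SD, cut at about 27% in these data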;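 also: 0% = DMSO wells and 100% = JAK Inhibitor I control wells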
# Ba/F3 V617F tox: loss of viability in JAK2V617F-driven Ba/F3 cells. Ba/F3 EpoR-JAK2V617F viability, ATP luminescence. AID 1446. inhibition, % at 5.6 µM. 220,000 compounds, 1.1% hits;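 active = inhibition above the campaign mean plus 3 SD over all tested compounds, cut at about 24% in these data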;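 also: cytokine-independent growth of Ba/F3 cells driven by EpoR plus mutant JAK2; 0% = DMSO-treated cells and 100% = JAK inhibitor I control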
# APP transl inh: APP translation inhibition; AID 1285; 190,000 compounds, 0.82% hits; inhibition, % at 2 µM; SH-SY5Y APP 5'UTR-luciferase reporter, luminescence;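 active = inhibition above a set limit, derived from the sample mean plus 3 SD, cut at about 45% in these data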
# b-catenin transl: modulators of beta-catenin nuclear translocation; 190,000 compounds, 0.3% hits; nuclear translocation activity, % at 5 µM; AID 1665; HeLa beta-catenin nuclear translocation, immunofluorescence imaging;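 active = nuclear translocation activity above 50% at 5 µM, with a well cell count of 50 or more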;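 also: per-cell ratio of nuclear to cytoplasmic median beta-catenin stain intensity; plate controls were DMSO negative control for no effect and GSK-3 inhibitor IX positive control for full effect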
#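 System: Human HeLa cells, endogenous beta-catenin | Compound dosing: 5 µM primary, 0.02–20 µM confirmation | Timing: 24 h compound exposure at 37°C, 5% CO2 | Measured by: Fluorescence imaging of beta-catenin antibody stain plus DAPI | Read-out basis: % activation of per-cell nuclear versus cytoplasmic median beta-catenin signal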
# Lmaj promast: reduces viability of Leishmania major promastigotes | resazurin fluorescence viability | inhibition, % at 10 µM | 200,000 compounds, 9% hits; in the data active = inhibition above about 50%;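 also: promastigotes grown with compound for 44 hours at 28 °C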
# MT stabilize HCS: stabilizes microtubules in HeLa cells; HeLa tubulin immunostaining HCS, 24 h; share of cells brighter than vehicle mean+2SD; % tubulin-high responders, % at 10 µM; 200,000 compounds, 0.83% hits; AID 2205;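 active = plate Z-score above 3 for both tubulin-high and condensed-nucleus cell shares, with cell loss under 80%, at 10 µM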;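 also: anti alpha tubulin signal scored within the nucleus-defined area of each cell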
# * marks the source's active call; other numbers are inactive results; . = no result shown. Sampled rows, rich in hits. Any-hit rate of the full collection: about 9.6%.
SMILES,BaF3 tox,Ba/F3 V617F tox,APP transl inh,b-catenin transl,Lmaj promast,MT stabilize HCS
Cc1cccc2cc(CN(C(=S)NCC(C)C)C3CCCC3)c(=O)[nH]c12,2.0,-0.6,13.0,0.7,64.7*,2.5
CCc1cc(/C(Cc2ccccn2)=N\Nc2ccccc2)c(O)cc1O,4.1,-1.7,-3.7,3.7,59.5*,1.2
COc1cccc(C(=O)/C=C/c2ccc(OCC#N)c(OC)c2)c1,1.2,-2.7,13.8,0.9,99.7*,2.7
COc1cccc(NC(=O)NC2CCCc3ccccc32)c1 (stereo not drawn),5.1,0.2,7.7,3.7,14.0,5.9
N#CCc1ccc(NC(=O)/C=C/c2ccc([N+](=O)[O-])o2)cc1,82.8*,93.5*,56.1*,4.2,100.6*,10.4
Cc1oc(-c2cc(F)ccc2F)nc1CN1CCN(c2cnccn2)CC1,9.5,0.1,0.1,0.0,-4.2,1.3
O=S1(=O)N=C(Oc2cccc3ccccc23)c2ccccc21,1.6,0.8,3.7,2.0,39.9,3.9
Cc1[nH][nH]c(=O)c1C(c1c(C)[nH][nH]c1=O)c1cn(Cc2ccc(F)cc2)c2ccccc12,6.7,2.1,14.8,22.7,98.6*,20.3*
CCOc1ccc(-n2nnc3c(=O)n(CC(=O)N4CCCc5ccccc54)cnc32)cc1,-1.9,-1.8,10.6,1.6,54.8*,5.1
Cc1ccnc(NC(=O)c2ccc([N+](=O)[O-])o2)c1,-2.2,-1.4,13.3,17.4,99.0*,3.1
CCOC(=O)c1ccc(CNCc2ccccc2)cc1,-0.5,-3.7,-28.0,-3.3,99.7*,3.6
O=C(CSc1nc2c(sc3ccccc32)c(=O)n1CCCN1CCCC1)NCc1ccco1,4.5,2.3,-30.9,.,94.7*,3.4
CN(C)CC(CCCCC(CN(C)C)C(=O)c1ccccc1)C(=O)c1ccccc1 (stereo not drawn),4.9,18.8,.,-0.3,.,.
Cn1cnnc1SCCn1c(N2CCCCC2)nc2c1c(=O)[nH]c(=O)n2C,0.6,-2.3,0.4,-1.8,-2.5,5.7
COC1=C(OC)c2ccccc2C(C(=O)O)N/C1=C(/C)Nc1ccncc1 (stereo not drawn),11.9,3.9,3.6,-1.6,-1.8,3.7
C=CCn1c(N)c(C(=O)OC(C)(C)C)c2nc3ccccc3nc21,7.4,-0.4,11.3,.,26.4,1.8
Cc1ccc(S(=O)(=O)Oc2cccc(/C=N/Nc3ccc(C(=O)O)cc3)c2)cc1,-2.0,4.1,.,-2.3,.,.
Cc1c(Cl)cccc1NC(=S)N1CCC(N(C)CC2CCCO2)CC1 (stereo not drawn),2.7,-3.4,9.0,1.2,83.5*,1.4
COc1ccccc1-n1cnc2cc(NCc3ccccn3)ccc21,5.0,-2.8,-45.3,.,33.2,30.1*
CC(=O)Nc1ccc(C(=O)N/N=C/c2ccccc2OCc2ccccc2)cc1,3.1,-1.3,-3.2,-0.4,-0.6,19.2
CCOC(=O)N1CCN(C(=O)C(=O)NNC(=O)COc2ccc(Cl)cc2)CC1,2.5,-6.1,-20.1,-2.8,-0.9,2.5
COc1ccccc1C(C)N(C)Cc1nc(COc2ccccc2)no1 (stereo not drawn),0.3,0.0,-12.3,-0.9,-5.7,1.5
COc1ccc(OCC(=O)N2c3ccc(C)cc3C3CN(C)CCC32)cc1 (stereo not drawn),4.9,2.3,14.7,-1.3,2.1,2.0
CC12CN(C(=O)c3ccc(Cl)cc3)C3(C#N)CC1CCC23C (stereo not drawn),7.5,-0.2,7.8,.,2.6,1.0
COc1cc(-c2nc(-c3ccccc3)c(-c3cc([N+](=O)[O-])ccc3C)[nH]2)cc(OC)c1OC,4.3,1.0,12.4,-1.2,100.0*,3.9
SMILES,BaF3 tox,Ba/F3 V617F tox,APP transl inh,b-catenin transl,Lmaj promast,MT stabilize HCS
Cn1c(=O)c(C(=O)COC(=O)c2cc(C3CC3)nc3ccccc23)c(N)n(Cc2ccccc2)c1=O,4.8,-1.1,14.3,5.0,35.8,3.9
CCOc1cc(N2CCOCC2)c(OCC)cc1NS(=O)(=O)c1ccc(Cl)s1,54.7*,17.0,26.1,9.5,-2.7,39.8*
Cn1c(O)c(N=NC(=O)Cn2ccc(C(F)(F)F)n2)c2ccccc21,4.3,0.3,3.1,-2.0,58.1*,2.9
COc1cc(NC(=S)N2CCC(C(O)(c3ccccc3)c3ccccc3)CC2)cc(OC)c1,4.4,-6.4,12.6,0.5,5.7,5.7
CC(=O)NS(=O)(=O)c1ccc(NC(=O)CCC2CCCC2)cc1,2.7,0.2,52.5*,.,-11.1,2.3
CCOC(=O)C(C)c1c(C(=O)c2ccc(C)nc2)c2ccccc2n1C (stereo not drawn),-0.7,-3.5,.,-0.1,.,.
CN(C)C1=NCC(CSC(=N)N)S1 (stereo not drawn),-3.6,2.9,-5.7,0.7,2.3,3.7
O=C(/C=C/c1ccccc1)NNC(=O)c1cccs1,40.8*,23.8*,-2.6,-1.5,8.6,2.3
O=C(Nc1nccs1)c1cn(-c2ccccc2)nc1-c1ccccc1,4.8,5.7,-1.4,.,26.3,34.0*
Cn1c(SCC(=O)N2CCc3ccccc3C2)nnc1-c1cccs1,6.6,3.3,-4.9,-1.2,78.4*,2.5
OC1CCN(Cc2nc(Cc3ccccc3Cl)no2)CC1,2.4,1.3,-11.8,-4.6,0.6,3.5
CCC(C)NC(=O)C(CCSC)NC(=O)c1ccccc1 (stereo not drawn),4.3,-1.6,3.8,.,-1.1,2.4
COc1ccc(-n2c(-c3ccc(Br)cc3)nc(=S)c3c2CCCC3)cc1,4.0,-2.5,7.5,-1.2,-4.3,2.2
O=C(C1=NN[C@@H]2C(=O)N(c3ccccc3C(F)(F)F)C(=O)[C@H]12)c1ccc2ccccc2n1,54.1*,75.8*,-14.0,-1.1,-5.4,4.6
Cc1ccc(NC(=O)/C(=C\c2cccs2)NC(=O)c2ccccc2)cc1,-3.4,-5.1,-7.9,-0.7,83.3*,3.5
O=C1N=C2SCCN2/C1=C\c1ccccc1Cl,2.4,-1.9,1.1,3.1,99.8*,2.4
O=C(N/N=C/c1c(-c2ccccc2)[nH]c2ccccc12)c1cccnc1,55.3*,64.0*,-32.0,38.6,31.7,18.2*
O=C(NNS(=O)(=O)c1ccc(F)cc1)C1CC(c2cccnc2)=NO1 (stereo not drawn),4.3,1.4,-6.6,0.5,-4.4,3.5
Cc1ccccc1NC(=O)CSc1nnc(-c2ccccc2)n1-c1ccccc1,0.5,-2.3,-5.5,1.0,8.5,5.3
O=C(c1c(F)cccc1F)N(Cc1ccccn1)C1CC1,2.0,-2.7,-14.0,2.1,3.7,3.5
Oc1ccc(F)c2cccnc12,2.1,1.3,-8.1,-3.8,7.9,1.8
NCCCC[C@@H]1NC(=O)c2cc([N+](=O)[O-])cc(I)c2SC[C@@H](C(N)=O)NC(=O)[C@H](Cc2ccc(O)cc2)NC1=O,7.9,3.6,-8.6,.,-9.0,2.5
CC12CCC(C(=O)NC3CCCCC3)([C@H](Br)C1=O)C2(C)C (stereo partly drawn),-0.8,-5.0,.,0.8,.,.
O=C(Nc1ccccn1)c1ccc([N+](=O)[O-])o1,-7.0,-3.1,27.2,4.3,99.4*,6.3
O=C(CNCCC1=CCCCC1)Nc1ccc(N2CCCCCC2)cc1,9.1,6.2,-4.9,1.7,84.7*,46.2
Cc1cc(C)c2cc(C)c3nnc(SCC(=O)NCc4ccc5c(c4)OCO5)n3c2c1,-0.6,2.4,8.1,-3.5,2.4,4.0
COc1ccc(CNC(=O)CN=C2NC(=O)C(c3ccccc3)(c3ccccc3)N2)cc1,1.9,-1.7,-6.1,1.5,-7.1,2.8
Cc1ccc(CNC(=O)c2ccc([N+](=O)[O-])o2)cc1,-2.0,-1.7,-4.7,15.1,75.9*,6.4
Cc1ccccc1NC(=O)Cn1nnc(C(=O)NCc2ccco2)c1N,6.5,6.4,-15.4,-3.6,0.3,2.9
